Laboratory results from ChEMBL document CHEMBL1122113, “Synthesis and antitumor activity of new platinum complexes” (J Med Chem, 1982).
Where “and” joins values, the source holds several entries; their conditions need not be identical. Identical values can stand only once.

What was measured:
L1210 [1] = assay: In vitro inhibition of PDD resistant subline L1210/PDD growth.; format: functional, cell-based; details: Mus musculus
In short: (§1)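 Murine L1210 and PDD-resistant L1210/PDD cells kept in McCoy's 5A with 10% fetal calf serum. Compounds in water or Me2SO, or as suspensions, added to inoculated medium; Me2SO at most 0.2% final. Seeding about 5 × 10^4 cells/mL, then 96 h at 37 °C in 5% CO2. Density measured by electronic cell counter. ID50 (µg/mL) from growth inhibition.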

L1210 [2] = assay: In vitro inhibition of L1210 leukemia cells growth.; format: functional, cell-based; details: Mus musculus; in short: as §1
Mus musculus [3] = assay: Activity against L1210 leukemia cells was measured as treated by control on ip administration of 0.62 mg/kg in mice; format: functional, organism-based; set-up: dose 0.62 mg/kg; details: at 0.62 mg/kg
Mus musculus [4] = assay: Activity against L1210 leukemia cells was measured as treated by control on ip administration of 2.5 mg/kg in mice; format: functional, organism-based; set-up: dose 2.5 mg/kg; details: at 2.5 mg/kg
Mus musculus [5] = assay: Activity against L1210 leukemia cells was measured as treated by control on ip administration of 10 mg/kg in mice; format: functional, organism-based; set-up: dose 10 mg/kg; details: at 10 mg/kg
Mus musculus [6] = assay: Activity against L1210 leukemia cells was measured as treated by control on ip administration of 20 mg/kg in mice; format: functional, organism-based; set-up: dose 20 mg/kg; details: at 20 mg/kg
Mus musculus [7] = assay: Activity against L1210 leukemia cells was measured as treated by control on ip administration of 5 mg/kg in mice; format: functional, organism-based; set-up: dose 5 mg/kg; details: at 5 mg/kg
Mus musculus [8] = assay: Activity against L1210 leukemia cells was measured as treated by control on ip administration of 1.25 mg/kg in mice; format: functional, organism-based; set-up: dose 1.25 mg/kg; details: at 1.25 mg/kg
Mus musculus [9] = assay: Activity against L1210 leukemia cells was measured as treated by control on ip administration of 40 mg/kg in mice; format: functional, organism-based; set-up: dose 40 mg/kg; details: at 40 mg/kg
Mus musculus [10] = assay: Activity against L1210 leukemia cells was measured as treated by control on ip administration of 50 mg/kg in mice;Toxic; format: functional, organism-based; set-up: dose 50 mg/kg; details: at 50 mg/kg
Mus musculus [11] = assay: Activity against L1210 leukemia cells was measured as treated by control on ip administration of 1 mg/kg in mice; format: functional, organism-based; set-up: dose 1 mg/kg; details: at 1 mg/kg

Substance | ID50 (L1210 [1]) [µg/mL] | ID50 (L1210 [2]) [µg/mL] | further results
ethyl(1-trichloroplatinum-2-pyridiniumyl)ammonium | > 10 | > 10 | –
1-methyl-4-trichloroplatinumhexahydropyrazinediium | > 10 | 9 | –
1-trichloroplatinumhexahydropyrazinediium | > 10 | > 10 | –
1-trichloroplatinum-1,4-diazoniabicyclo[2.2.2]octane | > 10 | > 10 | –
4-trichloroplatinum-4-azoniabicyclo[2.2.2]oct-2-ammonium | 5 | 2 | –
1-(4-pyridiniumyl)-2-(1-trichloroplatinum-4-pyridiniumyl)ethane | > 10 | > 10 | –
1-trichloroplatinum-3-pyridiniumammonium | > 10 | > 10 | –
1-chloroplatinumsulphate-3-pyridiniumammonium | > 10 | 4.6 | –
2-(1-ethylhexahydro-2-pyridiniumyl)-1-trichloroplatinumpyridinium | > 10 | > 10 | –
N-methyl-1-trichloroplatinum-3-pyridiniumylmethanammonium | > 10 | > 10 | T/C (Mus musculus [3]): 110%; T/C (Mus musculus [4]): 126%; T/C (Mus musculus [5]): 130%; T/C (Mus musculus [6]): 133%; T/C (Mus musculus [7]): 120%; T/C (Mus musculus [8]): 122%
1-pentachloroplatinum-3-pyridiniumammonium | > 10 | 4.4 | –
ethyl(1-trichloroplatinum-2-pyridiniumylmethyl)ammonium | > 10 | > 10 | T/C (Mus musculus [9]): 148%; T/C (Mus musculus [4]): 119%; T/C (Mus musculus [5]): 139%; T/C (Mus musculus [6]): 140%; T/C (Mus musculus [7]): 122%
3-(1-methyltetrahydro-1H-2-pyrroliumyl)-1-trichloroplatinumpyridinium | > 10 | > 10 | –
1-trichloroplatinumhexahydro-1-pyridiniumammonium | > 10 | 4.2 | –
1-(trichloro-dihydroxy)platinum-3-pyridiniumammonium | > 10 | 4.5 | –
1-trichloroplatinum-3-pyridiniumylmethanammonium | > 10 | > 10 | T/C (Mus musculus [10]): Toxic; T/C (Mus musculus [5]): 125%; T/C (Mus musculus [7]): 123% and 138%; T/C (Mus musculus [11]): 100%
2,5-dimethyl-1-trichloroplatinumhexahydropyrazinediium | > 10 | 10 | –
